Test results as given in ChEMBL document CHEMBL4823291, “Discovery of 5,6,7,8-tetrahydropyrido[3,4-d]pyrimidine derivatives as novel selective Axl inhibitors” (Bioorg Med Chem Lett, 2021).
pIC50: −log10 of the molar value.

What was measured:
[1] = biological target: T1, Tyrosine-protein kinase receptor UFO (Mus musculus, UniProt Q00993); assay: Inhibition of Axl in mouse BaF3 cells; format: cell-based
T1 sequence (Q00993 whole entry): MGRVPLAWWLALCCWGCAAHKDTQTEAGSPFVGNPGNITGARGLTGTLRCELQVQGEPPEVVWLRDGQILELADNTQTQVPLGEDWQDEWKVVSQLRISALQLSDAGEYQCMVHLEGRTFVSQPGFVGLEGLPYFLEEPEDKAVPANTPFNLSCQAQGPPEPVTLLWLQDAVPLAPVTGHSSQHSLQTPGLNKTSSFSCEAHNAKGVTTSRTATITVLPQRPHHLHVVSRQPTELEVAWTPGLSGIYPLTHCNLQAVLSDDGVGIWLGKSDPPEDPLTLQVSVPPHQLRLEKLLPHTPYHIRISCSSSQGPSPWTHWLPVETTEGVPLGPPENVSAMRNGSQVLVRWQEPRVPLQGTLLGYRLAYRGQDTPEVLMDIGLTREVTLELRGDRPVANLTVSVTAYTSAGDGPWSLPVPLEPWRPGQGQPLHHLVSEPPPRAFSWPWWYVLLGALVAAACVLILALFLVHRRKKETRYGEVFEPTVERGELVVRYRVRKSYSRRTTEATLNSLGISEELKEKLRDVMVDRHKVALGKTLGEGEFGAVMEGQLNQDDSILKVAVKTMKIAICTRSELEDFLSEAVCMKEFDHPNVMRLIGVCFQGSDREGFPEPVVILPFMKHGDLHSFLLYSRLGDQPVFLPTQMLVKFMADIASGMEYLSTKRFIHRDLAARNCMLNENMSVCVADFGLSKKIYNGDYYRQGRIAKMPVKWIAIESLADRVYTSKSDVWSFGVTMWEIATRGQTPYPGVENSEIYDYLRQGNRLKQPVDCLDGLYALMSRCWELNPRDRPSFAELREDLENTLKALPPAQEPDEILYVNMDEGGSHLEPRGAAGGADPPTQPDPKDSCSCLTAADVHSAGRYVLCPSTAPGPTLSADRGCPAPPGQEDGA

[2] = AUC (0 to 24 hrs) in CAnN.Cg-Foxnlnu/CrlCrlj mouse plasma at 25 mg/kg, po single dose measured up to 24 hrs by liquid chromatography tandem mass spectrometry; format: ADME, organism-based; design: route oral, dose 25 mg/kg, time <=24
[3] = biological target: T2, Tyrosine-protein kinase receptor UFO (Homo sapiens, UniProt P30530); assay: Inhibition of Axl (unknown origin) by cell free assay
T2 sequence (P30530 whole entry): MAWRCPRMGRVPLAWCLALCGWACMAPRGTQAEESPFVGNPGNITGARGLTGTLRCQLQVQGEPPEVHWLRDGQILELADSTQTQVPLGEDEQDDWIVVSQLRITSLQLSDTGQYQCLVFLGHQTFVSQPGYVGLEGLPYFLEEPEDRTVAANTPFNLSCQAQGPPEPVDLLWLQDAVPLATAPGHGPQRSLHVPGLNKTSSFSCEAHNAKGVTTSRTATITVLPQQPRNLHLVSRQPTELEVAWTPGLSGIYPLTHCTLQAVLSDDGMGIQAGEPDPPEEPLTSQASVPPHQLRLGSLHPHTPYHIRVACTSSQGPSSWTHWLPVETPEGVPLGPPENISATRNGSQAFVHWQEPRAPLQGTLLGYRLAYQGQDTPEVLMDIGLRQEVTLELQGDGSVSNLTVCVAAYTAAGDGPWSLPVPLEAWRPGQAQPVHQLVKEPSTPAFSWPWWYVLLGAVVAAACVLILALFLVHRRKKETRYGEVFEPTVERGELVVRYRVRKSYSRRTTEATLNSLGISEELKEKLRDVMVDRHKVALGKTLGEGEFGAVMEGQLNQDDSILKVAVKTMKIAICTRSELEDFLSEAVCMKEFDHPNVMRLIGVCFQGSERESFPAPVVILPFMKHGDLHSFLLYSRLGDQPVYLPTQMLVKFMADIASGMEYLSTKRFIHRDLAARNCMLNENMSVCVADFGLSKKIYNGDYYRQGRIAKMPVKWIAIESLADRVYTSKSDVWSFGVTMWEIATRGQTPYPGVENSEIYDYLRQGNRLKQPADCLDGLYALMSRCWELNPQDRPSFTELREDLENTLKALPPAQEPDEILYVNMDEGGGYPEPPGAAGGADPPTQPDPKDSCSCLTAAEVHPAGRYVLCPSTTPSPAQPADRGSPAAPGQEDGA

[4] = Tmax in CAnN.Cg-Foxnlnu/CrlCrlj mouse plasma at 25 mg/kg, po single dose measured up to 24 hrs by liquid chromatography tandem mass spectrometry; format: ADME, organism-based
[5] = biological target: T3, Tyrosine-protein kinase Mer (Mus musculus, UniProt Q60805); assay: Inhibition of Mer in mouse BaF3 cells; format: cell-based
T3 sequence (Q60805 whole entry): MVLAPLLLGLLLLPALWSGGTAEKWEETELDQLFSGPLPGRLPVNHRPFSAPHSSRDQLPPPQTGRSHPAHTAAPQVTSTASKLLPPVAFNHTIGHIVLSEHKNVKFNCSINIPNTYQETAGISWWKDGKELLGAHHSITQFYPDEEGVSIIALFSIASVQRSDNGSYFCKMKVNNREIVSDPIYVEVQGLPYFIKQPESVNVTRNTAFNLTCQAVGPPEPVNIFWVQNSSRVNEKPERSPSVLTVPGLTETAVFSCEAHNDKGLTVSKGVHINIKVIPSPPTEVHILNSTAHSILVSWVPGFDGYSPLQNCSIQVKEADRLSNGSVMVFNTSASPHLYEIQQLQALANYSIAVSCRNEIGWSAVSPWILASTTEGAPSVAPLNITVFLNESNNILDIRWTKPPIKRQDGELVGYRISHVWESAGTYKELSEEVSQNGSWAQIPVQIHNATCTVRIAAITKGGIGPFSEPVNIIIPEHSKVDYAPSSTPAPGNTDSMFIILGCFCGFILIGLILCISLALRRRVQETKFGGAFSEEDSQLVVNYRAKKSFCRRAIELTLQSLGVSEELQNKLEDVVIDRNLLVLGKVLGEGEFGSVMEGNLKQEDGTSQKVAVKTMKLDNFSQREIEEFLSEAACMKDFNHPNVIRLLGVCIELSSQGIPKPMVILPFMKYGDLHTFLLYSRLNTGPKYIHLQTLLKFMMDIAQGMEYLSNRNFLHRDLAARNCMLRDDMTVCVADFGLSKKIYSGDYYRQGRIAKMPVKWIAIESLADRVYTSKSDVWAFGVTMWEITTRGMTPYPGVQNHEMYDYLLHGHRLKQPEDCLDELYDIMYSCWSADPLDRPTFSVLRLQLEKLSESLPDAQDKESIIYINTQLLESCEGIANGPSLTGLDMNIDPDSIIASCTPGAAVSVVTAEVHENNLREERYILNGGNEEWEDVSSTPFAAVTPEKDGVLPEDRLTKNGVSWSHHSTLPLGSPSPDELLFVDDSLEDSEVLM

CYP2C9 = CYP2C9 (Homo sapiens, UniProt P11712); assay: Time dependent inhibition of CYP2C9 in human liver microsomes assessed as enzyme remaining activity using cocktail of probe CYP as substrate at 50 uM; format: ADME; details: probe cocktail of CYP probe substrates, read-out: Activity
Outline: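 Time-dependent CYP inhibition in human liver microsomes, with test compound at 50 µM and a cocktail of probe CYP substrates.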

Sequence of CYP2C9 (P11712 whole entry): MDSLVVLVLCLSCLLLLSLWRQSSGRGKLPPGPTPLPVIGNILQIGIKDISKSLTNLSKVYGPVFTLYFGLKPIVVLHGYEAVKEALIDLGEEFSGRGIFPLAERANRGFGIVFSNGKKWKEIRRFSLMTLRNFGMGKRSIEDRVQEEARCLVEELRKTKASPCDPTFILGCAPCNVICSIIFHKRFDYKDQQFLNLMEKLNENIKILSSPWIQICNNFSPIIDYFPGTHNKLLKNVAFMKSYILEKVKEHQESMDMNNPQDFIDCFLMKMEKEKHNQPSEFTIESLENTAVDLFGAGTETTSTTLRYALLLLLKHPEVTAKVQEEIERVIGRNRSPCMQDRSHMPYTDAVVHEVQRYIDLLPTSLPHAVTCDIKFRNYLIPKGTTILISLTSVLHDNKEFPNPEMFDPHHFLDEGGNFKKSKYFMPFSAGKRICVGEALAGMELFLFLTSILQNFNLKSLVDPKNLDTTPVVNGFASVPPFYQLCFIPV

pIC50 [1]: 7.55 | AUC(0-t) [2]: 22900 ng·h/mL | pIC50 [3]: 8.28 | Tmax [4]: 2 h | pIC50 [5]: 6.74 | activity at 50 µM (CYP2C9): 87%
Structure (SMILES): Cc1ccc(-n2c(=O)c(C(=O)Nc3ccc(Oc4ncnc5c4CCN(CC4CCN(C)CC4)C5)c(F)c3)cn(C3CCCC3)c2=O)nc1
